Experimental data reported in ChEMBL document CHEMBL4680332, “Lead optimization of 2-hydroxymethyl imidazoles as non-hydroxamate LpxC inhibitors: Discovery of TP0586532” (Bioorg Med Chem, 2021).
In brackets after ≈: the same amount, converted by molar mass.

Columns and labels:
Escherichia coli = test: Antibacterial activity against Escherichia coli ATCC 25922 by CLSI based broth microdilution method; assay type: functional
In short: (§1)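 Broth microdilution MIC per CLSI method; E. coli ATCC 25922 and K. pneumoniae ATCC 13883.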

Klebsiella pneumoniae [1] = test: Antibacterial activity against Klebsiella pneumonia ATCC 13883 by CLSI based broth microdilution method; assay type: functional; in short: as §1
[2] = Inhibition of Escherichia coli LpxC using DP-3-0-(R-3-hydroxymyristoy1)-N-acetylglucosamine as substrate incubated for 120 mins by fluorescamine assay
[3] = Protein binding in human serum at 1 ug/ml incubated for 4 hrs by LC-MS/MS analysis; assay type: ADME, cell-free; conditions: at 1 µg/mL, read-out: PB (converted)
In short: (§2)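 Equilibrium dialysis at 1 µg/mL final in pooled male ICR mouse serum or human volunteer serum (no anticoagulant). Dialyzed against 50 mM sodium phosphate buffer at 37 °C for 4 h (5% CO2, MWCO 12000–14000). Compound on each side measured by LC-MS/MS; binding % = (Cs−Cb)/Cs×100.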

[4] = Protein binding in ICR mouse serum at 1 ug/ml incubated for 4 hrs by LC-MS/MS analysis; assay type: ADME, cell-free; conditions: at 1 µg/mL, read-out: PB (converted); in short: as §2
Klebsiella pneumoniae [5] = test: In vivo antibacterial activity against Klebsiella pneumonia ATCC BAA-2343 infected in ICR mouse assessed as reduction in bacterial burden in lung at 50 mg/kg, sc administered after 2 hrs of infection and measured after 26 hrs of infection; assay type: functional; conditions: time 24 hrs
In short: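 Female ICR mice (5 weeks) made neutropenic with cyclophosphamide ip, 150 and 100 mg/kg at days −4 and −1. Intranasal inoculation with 1.5–1.9 × 10^6 CFU. Compound in 10w/v% HP-β-CD given sc 2 h post-infection (n = 5). Lung viable counts at 2 h (control) and 26 h; mean log change versus start of therapy.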

[6] = Toxicity in iv dosed ICR mouse assessed as maximum tolerated dose; assay type: organism-based; conditions: in vivo
In short: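 Exploratory MTD study in male ICR mice (n = 2): a single intravenous tail-vein injection at dose levels of up to 200 mg/kg.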

Klebsiella pneumoniae [7] = test: In vivo antibacterial activity against Klebsiella pneumonia 4102 infected in ICR mouse assessed as mouse survival rate at 25 mg/kg, sc administered once after 1 hr of infection and observed for 7 days relative to control; assay type: functional; conditions: time 7 day
In short: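 Four-week-old male ICR mice given K. pneumoniae 4102 intraperitoneally (3.8–5.5 × 10^6 CFU/mouse) in 0.5 mL suspension with 3w/v% mucin. Compound in 10w/v% HP-β-CD, single subcutaneous dose 1 h post-inoculation (n = 6). Survival followed for 7 days.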

[8] = Cardiotoxicity in iv dosed Hartley guinea pig assessed as increase in QT prolongation measured after 30 mins; assay type: toxicity, organism-based, Cavia porcellus; conditions: in vivo, 0.5 h
In short: (§3)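 Guinea pigs (6–7 weeks) anesthetized with pentobarbital 60 mg/kg ip, then infused iv at 8 mg/kg/h; ventilated at 15 mL/kg, 60/min. Vehicle (11w/v% SBE-β-CD, pH4) or compound infused via jugular vein for 30 min. Carotid arterial pressure and ECG recorded; QT corrected by Bazett. Heart rate, QTc, SBP and DBP expressed as change from baseline.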

[9] = Cardiotoxicity in iv dosed Hartley guinea pig assessed as decrease in heart rate measured after 30 mins; assay type: toxicity, organism-based, Cavia porcellus; conditions: in vivo, 0.5 h; in short: as §3
[10] = Cardiotoxicity in iv dosed Hartley guinea pig assessed as decrease in blood pressure measured after 30 mins; assay type: toxicity, organism-based, Cavia porcellus; conditions: in vivo, 0.5 h; in short: as §3
[11] = Plasma concentration in Hartley guinea pig at 180 mg/kg, iv measured after 30 mins by LC-MS/MS analysis; assay type: ADME, organism-based, Cavia porcellus
In short: (§4)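 Anesthetized guinea pigs received a 30-min iv infusion. Blood was taken at the end of infusion and centrifuged, and plasma concentration (C30min) was measured by LC-MS/MS.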

[12] = Free plasma concentration in Hartley guinea pig serum assessed as fraction unbound at 180 mg/kg, iv measured after 30 mins by LC-MS/MS analysis; assay type: ADME, organism-based, Cavia porcellus; conditions: in vivo, 0.5 h
In short: (§5)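 Unbound plasma concentration at end of 30-min iv infusion in anesthetized guinea pigs: LC-MS/MS plasma C30min multiplied by fraction unbound, with plasma fu assumed equal to serum fu (equilibrium dialysis, 500 µg/mL in guinea pig serum).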

[13] = Plasma concentration in Hartley guinea pig at 60 mg/kg, iv measured after 30 mins by LC-MS/MS analysis; assay type: ADME, organism-based, Cavia porcellus; in short: as §4
[14] = Free plasma concentration in Hartley guinea pig serum assessed as fraction unbound at 60 mg/kg, iv measured after 30 mins by LC-MS/MS analysis; assay type: ADME, organism-based, Cavia porcellus; conditions: in vivo, 0.5 h; in short: as §5
[15] = Plasma concentration in Hartley guinea pig at 135 mg/kg, iv measured after 30 mins by LC-MS/MS analysis; assay type: ADME, organism-based, Cavia porcellus; in short: as §4
[16] = Free plasma concentration in Hartley guinea pig serum assessed as fraction unbound at 135 mg/kg, iv measured after 30 mins by LC-MS/MS analysis; assay type: ADME, organism-based, Cavia porcellus; conditions: in vivo, 0.5 h; in short: as §5
[17] = in the assay text read “LCMS assay” for “fluorescamine assay”

Row | SMILES | MIC (Escherichia coli) | MIC (Klebsiella pneumoniae [1]) | IC50 [2, 17] | fraction unbound at 4 h, 1 ug/ml [3] | fraction unbound at 4 h, 1 ug/ml [4] | IC50 [2] | further results
1 | C[C@H](O)c1nccn1[C@H](CN)c1cc(-c2ccc(C#C[C@@H]3[C@H]4CN(CCCC(=O)O)C[C@@H]34)cc2)on1 | 4 µg/mL (≈ 8.17 µM) | 16 µg/mL (≈ 32.7 µM) |  |  |  |  | 
2 | C[C@H](O)c1nccn1Cc1cc(-c2ccc(C#CC34CC(N)(C3)C4)cc2)no1 | 0.5 µg/mL (≈ 1.34 µM) | 2 µg/mL (≈ 5.34 µM) | 0.065 µM | 0.035 | 0.069 |  | 
3 | C[C@H](O)c1nccn1[C@H](CN)c1cc(-c2ccc(C#CC34CC(N)(C3)C4)cc2)on1 | 0.5 µg/mL (≈ 1.24 µM) | 2 µg/mL (≈ 4.96 µM) | 0.279 µM | 0.103 | 0.084 |  | Activity (Klebsiella pneumoniae [5]): -2.48 log10CFU; MTD [6]: 100 mg/kg
4 | COCCN1CCN(c2ccc(C#Cc3cc(Cn4ccnc4[C@H](C)O)no3)cc2)CC1 | 0.25 µg/mL (≈ 0.574 µM) | 0.5 µg/mL (≈ 1.15 µM) |  | 0.09 | 0.083 | 0.071 µM | 
5 | C[C@H](O)c1nccn1Cc1cc(-c2ccc(C#CC3(N)CC3)cc2)on1 | 0.5 µg/mL (≈ 1.44 µM) | 1 µg/mL (≈ 2.87 µM) | 0.046 µM | 0.07 | 0.099 |  | Activity (Klebsiella pneumoniae [7]): 67%
6 | C[C@H](O)c1nccn1Cc1cc(C#Cc2ccc(CCCO)cc2)on1 | 0.5 µg/mL (≈ 1.42 µM) | 2 µg/mL (≈ 5.69 µM) |  | < 0.005 | < 0.005 | 0.031 µM | 
7 | C[C@H](O)c1nccn1Cc1cc(-c2ccc(C#C[C@H]3C[C@H](O)C3)cc2)on1 | 0.12 µg/mL (≈ 0.33 µM) | 0.25 µg/mL (≈ 0.688 µM) |  | 0.017 | 0.035 | 0.015 µM | Activity (Klebsiella pneumoniae [7]): 0%
8 | C[C@H](O)c1nccn1Cc1cc(-c2ccc(C#CC34CC(N)(C3)C4)cc2)on1 | 0.25 µg/mL (≈ 0.668 µM) | 0.5 µg/mL (≈ 1.34 µM) | 0.049 µM | 0.027 | 0.034 |  | Activity (Klebsiella pneumoniae [7]): 0%
9 | C[C@H](O)c1nccn1Cc1cc(C#Cc2ccc(OC3CN(CCCO)C3)cc2)on1 | 2 µg/mL (≈ 4.73 µM) | 8 µg/mL (≈ 18.9 µM) |  | 0.261 | 0.165 | 0.378 µM | 
10 | C[C@H](O)c1nccn1Cc1cc(-c2ccc(C#C[C@@H]3[C@H]4CN(C=O)C[C@@H]34)cc2)on1 | 1 µg/mL (≈ 2.48 µM) | 2 µg/mL (≈ 4.97 µM) |  | 0.095 | 0.09 | 0.039 µM | Activity (Klebsiella pneumoniae [5]): -2.84 log10CFU; MTD [6]: 100 mg/kg
11 | C[C@H](O)c1nccn1[C@H](CN)c1cc(-c2ccc(C#CC3(N)CC3)cc2)on1 | 2 µg/mL (≈ 5.3 µM) | 8 µg/mL (≈ 21.2 µM) | 0.282 µM |  |  |  | 
12 | C[C@H](O)c1nccn1Cc1cc(-c2ccc(C#CCCCO)cc2)on1 | 1 µg/mL (≈ 2.85 µM) | 2 µg/mL (≈ 5.69 µM) |  | 0.031 | 0.049 | 0.051 µM | 
13 | C[C@H](O)c1nccn1[C@H](CN)c1cc(-c2ccc(C#C[C@@H]3[C@H]4CN(C=O)C[C@@H]34)cc2)on1 | 1 µg/mL (≈ 2.32 µM) | 2 µg/mL (≈ 4.64 µM) |  | 0.275 | 0.18 |  | Activity (Klebsiella pneumoniae [5]): -2.47 log10CFU; MTD [6]: ≥ 200 mg/kg; Activity [8]: Toxic; Activity [9]: Toxic; Activity [10]: Toxic; concentration at 0.5 h [11]: 233 µg/mL; Cp(f) [12]: 59.4 µg/mL
14 | C[C@H](O)c1nccn1[C@H](CN)c1cc(-c2ccc(C#C[C@H]3C[C@H](O)C3)cc2)on1 | 0.25 µg/mL (≈ 0.637 µM) | 1 µg/mL (≈ 2.55 µM) | < 0.037 µM | 0.074 | 0.07 |  | Activity (Klebsiella pneumoniae [5]): -1.99 log10CFU; MTD [6]: ≥ 200 mg/kg; Activity [8]: Toxic; Activity [9]: Toxic; Activity [10]: Toxic; concentration at 0.5 h [13]: 90.7 µg/mL; Cp(f) [14]: 15.6 µg/mL
15 | C[C@H](O)c1nccn1Cc1cc(-c2ccc(C#CC3(N)CC3)cc2)no1 | 1 µg/mL (≈ 2.87 µM) | 4 µg/mL (≈ 11.5 µM) | 0.193 µM | 0.115 | 0.15 |  | 
16 | C[C@H](O)CN1C[C@@H]2[C@@H](C#Cc3ccc(-c4cc([C@@H](CN)n5ccnc5[C@H](C)O)no4)cc3)[C@@H]2C1 | 1 µg/mL (≈ 2.17 µM) | 4 µg/mL (≈ 8.67 µM) |  | 0.212 | 0.151 |  | Activity (Klebsiella pneumoniae [5]): -1.19 log10CFU; MTD [6]: ≥ 200 mg/kg; Activity [8]: Toxic; Activity [9]: Toxic; Activity [10]: Toxic; concentration at 0.5 h [15]: 132 µg/mL; Cp(f) [16]: 36 µg/mL
17 | COCC(O)CN1C[C@@H]2[C@@H](C#Cc3ccc(-c4cc(Cn5ccnc5[C@H](C)O)on4)cc3)[C@@H]2C1 (mixture of isomers) | 0.5 µg/mL | 0.5 µg/mL |  | 0.076 | 0.077 | 0.097 µM | Activity (Klebsiella pneumoniae [7]): 17%
18 | COCC(O)CN1C[C@@H]2[C@@H](C#Cc3ccc(-c4cc(Cn5ccnc5[C@H](C)O)no4)cc3)[C@@H]2C1 (mixture of isomers) | 0.5 µg/mL | 0.5 µg/mL |  | 0.065 | 0.082 | 0.071 µM | Activity (Klebsiella pneumoniae [7]): 33%
